Test results reported in ChEMBL document CHEMBL1156826, “Multifunctional antioxidants for the treatment of age-related diseases” (J Med Chem, 2010).
Calls of active or inactive are those of the source. The rule behind the calls is not given here.

Experiments:
[1] = Binding affinity to Fe(3+) ions assessed as percent parent peaks remaining by electrospray ionization mass spectrometry; design: concentration or dose not given beside the values
Method in brief: (§1)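 Metal ion stocks (1 mM in double-distilled water) were prepared from ammonium iron(II) sulfate, iron(III) nitrate, copper(I) chloride, copper(II) chloride, zinc chloride, magnesium chloride or calcium chloride. Each was mixed with compound at metal:compound ratios of 10:1, 1:1 and 1:10, keeping the final compound concentration at 50 μM.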

[2] = Binding affinity to Mg(2+) ions assessed as percent parent peaks remaining by electrospray ionization mass spectrometry; design: concentration or dose not given beside the values; method in brief: as §1
HAh [3] = test: Cytoprotection in human HAh cells assessed as protection against Fenton's reagent-induced cell death after 2 hrs by MTS assay; type: functional, cell-based
Method in brief: (§2)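 Cells are seeded at 1 × 10⁴ per well and pre-treated 1 hr in FBS-free medium with 100 μM compound, then given 1 mM H2O2, or 1 mM H2O2 plus 1 mM iron(II) chloride (Fenton), for 2 hr. After a PBS wash, MTS is added in blank medium for 1.5 hr at 37 °C and read at 490 nm. Results are normalized to cells without H2O2 (100%), mean ± SD of three experiments.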

[4] = Binding affinity to Fe(2+) ions assessed as percent parent peaks remaining by electrospray ionization mass spectrometry; design: concentration or dose not given beside the values; method in brief: as §1
ARPE-19 [5] = test: Antioxidant activity in human […] cells assessed as inhibition of Fenton's reagent-induced reduction of cellular glutathione level after 2 hrs by DTNB method; type: functional, cell-based
Method in brief: (§3)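 Cells are pre-incubated 1 hr in FBS-free medium with 100 μM compound, then given 1 mM H2O2, or 1 mM H2O2 plus 1 mM iron(II) chloride (Fenton), for 2 hr. Cells are washed with PBS, scraped and homogenized; supernatant protein is measured by Bradford. Homogenate is deproteinized with 20% TCA, and GSH is read at 412 nm (DTNB). Values are nmol GSH/mg protein, normalized to unexposed cells (100%), in triplicate.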

SRA1 [6] = test: Cytoprotection in human SRA1 cells assessed as protection against H2O2-induced cell death after 2 hrs by MTS assay; type: functional, cell-based; method in brief: as §2
[7] = Binding affinity to Cu(2+) ions assessed as percent parent peaks remaining by electrospray ionization mass spectrometry; design: concentration or dose not given beside the values; method in brief: as §1
SRA1 [8] = test: Antioxidant activity in human SRA1 cells assessed as inhibition of Fenton's reagent-induced reduction of cellular glutathione level after 2 hrs by DTNB method; type: functional, cell-based; method in brief: as §3
[9] = Binding affinity to Zn(2+) ions assessed as percent parent peaks remaining by electrospray ionization mass spectrometry; design: concentration or dose not given beside the values; method in brief: as §1
HAh [10] = test: Antioxidant activity in human HAh cells assessed as inhibition of Fenton's reagent-induced reduction of cellular glutathione level after 2 hrs by DTNB method; type: functional, cell-based; method in brief: as §3
[11] = Binding affinity to Ca(2+) ions assessed as percent parent peaks remaining by electrospray ionization mass spectrometry; design: concentration or dose not given beside the values; method in brief: as §1
[12] = Binding affinity to Cu(1+) ions assessed as percent parent peaks remaining by electrospray ionization mass spectrometry; design: concentration or dose not given beside the values; method in brief: as §1
ARPE-19 [13] = test: Cytoprotection in human ARPE19 cells assessed as protection against Fenton's reagent-induced cell death after 2 hrs by MTS assay; type: functional, cell-based; method in brief: as §2
SRA1 [14] = test: Antioxidant activity in human SRA1 cells assessed as inhibition of H2O2-induced reduction of cellular glutathione level after 2 hrs by DTNB method; type: functional, cell-based; method in brief: as §3
SRA1 [15] = test: Cytoprotection in human SRA1 cells assessed as protection against Fenton's reagent-induced cell death after 2 hrs by MTS assay; type: functional, cell-based; method in brief: as §2

SMILES	Activity [1]	Activity [2]	Activity [4]	Activity [7]	Activity [9]	Activity [11]	Activity [12]	Activity (HAh [3])	Activity (ARPE-19 [5])	Activity (SRA1 [6])	Activity (SRA1 [8])	Activity (HAh [10])	Activity (ARPE-19 [13])	Activity (SRA1 [14])	Activity (SRA1 [15])
COc1cc(OC)nc(N2C(=O)CN(S(=O)(=O)N(C)C)CC2=O)n1	7.6%	100%	7.3%	3.4%	13.8%	100%	4.1%	Active	Active	inactive	Active	Active	Active	inactive	
COc1nc(N2C(=O)CN(S(=O)(=O)N(C)C)CC2=O)nc(OC)c1O	8.2%	100%	7.5%	3.6%	14.6%	100%	4%	Active	Active	Active	Active	Active	Active	Active	Active
Cc1c(C)c2c(c(C)c1O)CCC(C)(C(=O)O)O2 (stereo unspecified)										Active		Active			
CN(C)S(=O)(=O)N1CCN(c2ncc(O)cn2)CC1	100%	100%	100%	100%	100%	100%	100%	Active	Active	Active		Active	Active	Active	Active
CN(C)S(=O)(=O)N1CCN(c2ncccn2)CC1	100%	100%	100%	100%	100%	100%	100%			inactive				inactive	
COc1cc(OC)nc(N2CCN(S(=O)(=O)N(C)C)CC2)n1	100%	100%	100%	100%	100%	100%	100%			inactive				inactive	

Second part, led by results:

Activity [1]	Activity [2]	Activity [4]	Activity [7]	Activity [9]	Activity [11]	Activity [12]	SMILES	Activity (HAh [3])	Activity (ARPE-19 [5])	Activity (SRA1 [6])	Activity (SRA1 [8])	Activity (HAh [10])	Activity (ARPE-19 [13])	Activity (SRA1 [14])	Activity (SRA1 [15])
8.2%	100%	6.9%	3%	12.7%	100%	4.2%	CN(C)S(=O)(=O)N1CC(=O)N(c2ncc(O)cn2)C(=O)C1	Active	Active	Active	Active	Active	Active	Active	Active
100%	100%	100%	100%	100%	100%	100%	COc1nc(N2CCN(S(=O)(=O)N(C)C)CC2)nc(OC)c1O	Active	Active	Active		Active	Active	Active	Active
10%	100%	8.1%	4.4%	15.3%	100%	3.6%	CN(C)S(=O)(=O)N1CC(=O)N(c2ncccn2)C(=O)C1	Active	Active	inactive	Active	Active	Active	inactive	
